Measured values taken from ChEMBL document CHEMBL3526129, “Species differences in tissue distribution and enzyme activities of arylacetamide deacetylase in human, rat, and mouse” (Drug Metab Dispos, 2012).
pKi: −log10 of the molar value.

Assays:
[1] = target: T1, Arylacetamide deacetylase (Homo sapiens, UniProt P22760); assay: Activity of AADAC in human liver microsome; type: ADME; settings: microsomes
T1 sequence (P22760 whole entry): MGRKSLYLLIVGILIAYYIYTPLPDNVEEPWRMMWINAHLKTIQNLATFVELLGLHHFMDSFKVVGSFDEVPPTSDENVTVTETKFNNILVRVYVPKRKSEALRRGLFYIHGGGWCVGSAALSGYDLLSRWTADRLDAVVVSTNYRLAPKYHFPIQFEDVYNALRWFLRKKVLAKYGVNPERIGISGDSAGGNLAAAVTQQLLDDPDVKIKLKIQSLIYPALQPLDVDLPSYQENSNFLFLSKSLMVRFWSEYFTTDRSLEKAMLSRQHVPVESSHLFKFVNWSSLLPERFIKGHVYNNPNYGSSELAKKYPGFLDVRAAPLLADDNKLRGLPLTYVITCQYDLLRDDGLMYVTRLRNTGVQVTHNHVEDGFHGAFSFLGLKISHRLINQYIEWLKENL
In short: (§1)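 Hydrolase activity of tissue microsomes in 0.2 ml mixtures of 100 mM potassium phosphate (pH 7.4). Microsomal protein: 0.4 mg/ml for flutamide (0.025–0.75 mM) and phenacetin (0.05–4 mM); 0.5 mg/ml for rifampicin (0.005–1 mM). Products measured were FLU-1, p-phenetidine and 25-deacetylrifampicin, within linear ranges. Three independent experiments.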

[2] = target: T1, Arylacetamide deacetylase; assay: Inhibition of AADAC in human kidney microsome
In short: (§2)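 Flutamide hydrolysis to FLU-1 by pooled human jejunum (n = 10) or single-donor human renal microsomes at 0.4 mg/ml in 100 mM potassium phosphate (pH 7.4). Flutamide was 0.005–0.75 mM (jejunum) or 0.025–0.75 mM (kidney). Kinetics were fitted to the substrate inhibition equation, combined with Michaelis-Menten for jejunum. Triplicate determinations.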

[3] = Intrinsic clearance in rat Liver microsome at 0.025 to 0.75 mM; type: ADME; settings: liver microsomes, read-out: CLH
In short: (§3)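 Flutamide hydrolysis to FLU-1 in 100 mM potassium phosphate (pH 7.4) with 0.4 mg/ml microsomal protein. Flutamide was 0.025–0.75 mM, or 0.005–0.75 mM for human jejunum. Rodent microsomes were pooled from 3 male SD rats or 5 male C57BL/6J mice. CLint is Vmax/Km, or the initial slope when Km was high; for Hill fits, CLmax. Triplicate determinations.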

[4] = Intrinsic clearance in human Liver microsome at 0.025 to 0.75 mM; type: ADME; settings: liver microsomes, read-out: CLH; in short: as §3
[5] = target: T1, Arylacetamide deacetylase; assay: Activity of AADAC in human kidney microsome; type: ADME; settings: microsomes; in short: as §1
[6] = Intrinsic clearance in human kidney microsome at 0.025 to 0.75 mM; type: ADME; settings: kidney microsomes; in short: as §3
[7] = Intrinsic clearance in mouse jejunum microsome at 0.005 to 0.75 mM; type: ADME; settings: jejunum microsomes
[8] = target: T2, Arylacetamide deacetylase (Mus musculus, UniProt Q99PG0); assay: Activity of AADAC in mouse lung microsome; type: ADME; settings: microsomes; in short: as §1
T2 sequence (Q99PG0 whole entry): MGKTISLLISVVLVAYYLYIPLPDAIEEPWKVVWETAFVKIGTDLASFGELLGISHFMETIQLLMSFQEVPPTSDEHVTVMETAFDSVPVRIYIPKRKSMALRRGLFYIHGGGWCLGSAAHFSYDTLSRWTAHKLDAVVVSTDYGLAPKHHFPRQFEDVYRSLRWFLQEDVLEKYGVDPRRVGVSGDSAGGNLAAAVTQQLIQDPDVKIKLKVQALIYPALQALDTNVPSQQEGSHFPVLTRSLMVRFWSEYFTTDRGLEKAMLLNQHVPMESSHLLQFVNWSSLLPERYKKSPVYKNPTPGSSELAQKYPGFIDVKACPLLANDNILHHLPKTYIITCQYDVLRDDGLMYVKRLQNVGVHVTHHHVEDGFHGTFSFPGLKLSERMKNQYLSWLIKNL

[9] = Intrinsic clearance in rat lung microsome at 0.025 to 0.75 mM; type: ADME; settings: lung microsomes; in short: as §3
[10] = Intrinsic clearance in mouse kidney microsome at 0.025 to 0.75 mM; type: ADME; settings: kidney microsomes; in short: as §3
[11] = Intrinsic clearance in mouse Liver microsome at 0.025 to 0.75 mM; type: ADME; settings: liver microsomes, read-out: CLH; in short: as §3
[12] = target: T1, Arylacetamide deacetylase; assay: Activity of AADAC in human jejunum microsome; type: ADME; settings: microsomes; in short: as §1
[13] = Intrinsic clearance in human jejunum microsome at 0.005 to 0.75 mM; type: ADME; settings: jejunum microsomes; in short: as §3
[14] = target: T1, Arylacetamide deacetylase; assay: Inhibition of AADAC in human jejunum microsome; in short: as §2
[15] = Intrinsic clearance in rat jejunum microsome at 0.005 to 0.75 mM; type: ADME; settings: jejunum microsomes
[16] = Intrinsic clearance in rat kidney microsome at 0.025 to 0.75 mM; type: ADME; settings: kidney microsomes; in short: as §3
[17] = Intrinsic clearance in mouse jejunum microsome at 0.05 to 4 mM; type: ADME; settings: jejunum microsomes
[18] = Intrinsic clearance in rat jejunum microsome at 0.05 to 4 mM; type: ADME; settings: jejunum microsomes
[19] = target: T2, Arylacetamide deacetylase; assay: Ratio Vmax to Km in mouse recombinant AADAC; type: ADME
[20] = Intrinsic clearance in human jejunum microsome at 0.05 to 4 mM; type: ADME; settings: jejunum microsomes
In short: (§4)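 Phenacetin hydrolysis by tissue microsomes: 0.05–4 mM phenacetin with 0.4 mg/ml microsomal protein in 100 mM potassium phosphate (pH 7.4). p-Phenetidine formation was read within its linear time range. CLint was Vmax/Km, or the initial slope of velocity vs substrate when Km was high. Triplicate determinations. Human liver pooled (n=50), jejunum pooled (n=10), kidney and lung single donors.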

[21] = Intrinsic clearance in human kidney microsome at 0.05 to 4 mM; type: ADME; settings: microsomes, 4000 µM; in short: as §4
[22] = Intrinsic clearance in human lung microsome at 0.05 to 4 mM; type: ADME; settings: microsomes, 4000 µM; in short: as §4
Liver microsome = assay: Intrinsic clearance in human Liver microsome at 0.05 to 4 mM; type: ADME; settings: microsomes, 4000 µM; in short: as §4
[23] = Intrinsic clearance in mouse Liver microsome at 0.05 to 4 mM; type: ADME; settings: liver microsomes, read-out: CLH; in short: as §4
[24] = target: T3, Arylacetamide deacetylase (Rattus norvegicus, UniProt Q9QZH8); assay: Ratio Vmax to Km in rat recombinant AADAC; type: ADME
T3 sequence (Q9QZH8 whole entry): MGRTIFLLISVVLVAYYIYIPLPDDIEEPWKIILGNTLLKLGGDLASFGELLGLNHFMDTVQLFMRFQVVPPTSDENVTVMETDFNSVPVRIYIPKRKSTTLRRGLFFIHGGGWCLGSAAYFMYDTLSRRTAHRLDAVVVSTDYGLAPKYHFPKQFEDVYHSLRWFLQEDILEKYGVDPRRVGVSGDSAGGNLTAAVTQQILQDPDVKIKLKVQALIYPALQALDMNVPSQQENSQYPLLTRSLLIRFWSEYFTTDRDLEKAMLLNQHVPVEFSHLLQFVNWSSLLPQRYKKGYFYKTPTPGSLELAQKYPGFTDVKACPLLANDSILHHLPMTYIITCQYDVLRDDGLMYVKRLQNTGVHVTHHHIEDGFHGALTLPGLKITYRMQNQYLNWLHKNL

[25] = Intrinsic clearance in rat Liver microsome at 0.05 to 4 mM; type: ADME; settings: liver microsomes, read-out: CLH; in short: as §4
[26] = Intrinsic clearance in rat lung microsome at 0.05 to 4 mM; type: ADME; settings: lung microsomes
[27] = Intrinsic clearance in mouse kidney microsome at 0.05 to 4 mM; type: ADME; settings: kidney microsomes; in short: as §4
[28] = Intrinsic clearance in rat kidney microsome at 0.05 to 4 mM; type: ADME; settings: kidney microsomes; in short: as §4
[29] = target: T1, Arylacetamide deacetylase; assay: Ratio Vmax to Km in human recombinant AADAC; type: ADME
[30] = target: T1, Arylacetamide deacetylase; assay: Inhibition of human recombinant AADAC
[31] = Intrinsic clearance in mouse Liver microsome at 0.05 to 1 mM; type: ADME; settings: liver microsomes, read-out: CLH
[32] = target: T1, Arylacetamide deacetylase; assay: Inhibition of AADAC in human liver microsome
[33] = Intrinsic clearance in human jejunum microsome at 0.05 to 1 mM; type: ADME; settings: jejunum microsomes
[34] = Intrinsic clearance in human Liver microsome at 0.05 to 1 mM; type: ADME; settings: liver microsomes, read-out: CLH

In the case of `CC(C)C(=O)Nc1ccc([N+](=O)[O-])c(C(F)(F)F)c1` [FLUTAMIDE], the Vmax [1] was 1.9 nmol/min/mg, the pKi [2] was 6.22 and the microsomal CLint at up to 750 µM [3] was 1.4 µL/min/mg. The microsomal CLint at up to 750 µM [4] was 1.8 µL/min/mg, the S50 [5] was 2.1 mM and the microsomal CLint at up to 750 µM [6] was 1.2 µL/min/mg. The microsomal CLint at up to 750 µM [7] was 0.2 µL/min/mg, the Vmax [8] was 0 nmol/min/mg and the microsomal CLint at up to 750 µM [9] was 0.1 µL/min/mg. It also gave a microsomal CLint at up to 750 µM [10] of 0.6 µL/min/mg, a microsomal CLint at up to 750 µM [11] of 1.2 µL/min/mg and an S50 [12] of 0.2 mM. The microsomal CLint at up to 750 µM [13] was 12.9 µL/min/mg, the pKi [14] was 4.85 and the microsomal CLint at up to 750 µM [15] was 0.2 µL/min/mg. It also gave a microsomal CLint at up to 750 µM [16] of 0.2 µL/min/mg.
For `CCOc1ccc(NC(C)=O)cc1` [PHENACETIN], the microsomal CLint at up to 4000 µM [17] was 0.1 µL/min/mg, the microsomal CLint at up to 4000 µM [18] was 0.1 µL/min/mg and the Vmax/Km [19] was 5.7 uL/min/U. The microsomal CLint at up to 4000 µM [20] was 4 µL/min/mg, the CL [21] was 0.2 µL/min/mg and the CL [22] was 0.4 µL/min/mg. The CLH (Liver microsome) was 1.1 µL/min/mg, the microsomal CLint at up to 4000 µM [23] was 1.3 µL/min/mg and the Vmax/Km [24] was 2.2 uL/min/U. For the same compound, the microsomal CLint at up to 4000 µM [25] was 0.2 µL/min/mg, the microsomal CLint at up to 4000 µM [26] was 0.1 µL/min/mg and the microsomal CLint at up to 4000 µM [27] was 0.4 µL/min/mg. For the same compound, the microsomal CLint at up to 4000 µM [28] was 0.1 µL/min/mg and the Vmax/Km [29] was 3.5 uL/min/U.
For `CO[C@H]1/C=C/O[C@@]2(C)Oc3c(C)c(O)c4c(O)c(c(/C=N/N5CCN(C)CC5)c(O)c4c3C2=O)NC(=O)/C(C)=C\C=C\[C@H](C)[C@H](O)[C@@H](C)[C@@H](O)[C@@H](C)[C@H](OC(C)=O)[C@@H]1C` [RIFAMPIN], the pKi [30] was 3.52, the microsomal CLint at up to 1000 µM [31] was 0.2 µL/min/mg and the pKi [32] was 3.70. For the same compound, the microsomal CLint at up to 1000 µM [33] was 0.7 µL/min/mg, the pKi [14] was 3.15 and the microsomal CLint at up to 1000 µM [34] was 0.7 µL/min/mg.
